{"data": "Measurements pooled from the literature", "Dihydrofolate reductase": "Dihydrofolate reductase (Bos taurus, UniProt P00376)", "MAPK14": "Mitogen-activated protein kinase 14 (MAPK14, Homo sapiens, UniProt Q16539)", "note": "Lines come from different studies, so protocols differ."}
{"SMILES": "COc1ccc(N2N=C(C(C)=O)SC2=C(C#N)C(=O)c2ccc(Nc3cnccn3)cc2)cc1", "target": "Dihydrofolate reductase", "observed": "enzyme activity", "action": "inhibitor", "IC50 [µM]": 3.82}
{"SMILES": "c1ccc(Cn2cc(-c3ccnc4ccccc34)c(-c3ccccn3)n2)cc1", "target": "MAPK14", "observed": "enzyme activity", "action": "inhibitor", "technique": "ADP detection", "IC50 [µM]": 3}
{"SMILES": "CN1CCC(CNc2ccc3ncc(-c4cccc(OC(F)(F)F)c4)n3n2)CC1", "target": "5-hydroxytryptamine receptor 1A (HTR1A, Homo sapiens, UniProt P08908)", "observed": "cAMP", "action": "agonist", "IC50 [µM]": 7.13}
{"SMILES": "COc1ccc(N2N=C(C(=O)c3ccc(Nc4cnccn4)cc3)SC2=C(C#N)C#N)cc1", "target": "Dihydrofolate reductase", "observed": "enzyme activity", "action": "inhibitor", "IC50 [µM]": 0.36}
{"SMILES": "c1ccc(-c2occc2-c2ccnc3ccccc23)nc1", "target": "MAPK14", "observed": "enzyme activity", "action": "inhibitor", "technique": "ADP detection", "IC50 [µM]": "> 30"}
{"SMILES": "COc1cc(C=O)ccc1O", "target": "Sucrase-isomaltase, intestinal (Si, Rattus norvegicus, UniProt P23739)", "observed": "enzyme activity", "action": "inhibitor", "technique": "absorbance", "IC50 [µM]": 1350}
{"SMILES": "CC(C)(C)NS(=O)(=O)c1cccc(C(=O)N2CC3(CCC4(CC4)CC3)c3cc(NS(C)(=O)=O)ccc32)c1", "target": "Kinesin-like protein KIFC1 (KIFC1, Homo sapiens, UniProt Q9BW19)", "observed": "ATPase activity", "action": "inhibitor", "IC50 [µM]": "> 100"}
{"SMILES": "c1ccc(-c2n[nH]cc2-c2ccncn2)nc1", "target": "MAPK14", "observed": "enzyme activity", "action": "inhibitor", "technique": "ADP detection", "IC50 [µM]": 1.5}
{"SMILES": "CNCc1cc(-c2cc(O)ccc2OC(F)(F)F)ccc1F", "target": "Estrogen receptor (ESR1, Homo sapiens, UniProt P03372, D538G)", "observed": "coactivator recruitment", "technique": "TR-FRET", "IC50 [µM]": "~18"}
{"SMILES": "NC/C(=C\\F)COc1cccc(Cn2c(=S)[nH]c(=O)c3[nH]cnc32)c1", "target": "Amine oxidase [copper-containing] 3 (Rattus norvegicus, UniProt O08590)", "observed": "enzyme activity", "action": "inhibitor", "IC50 [µM]": 0.005}
{"SMILES": "COc1ccc(-n2nc(C(=O)c3ccc(Nc4cnccn4)cc3)sc2=N)cc1", "target": "Dihydrofolate reductase", "observed": "enzyme activity", "action": "inhibitor", "IC50 [µM]": 11.7}
{"SMILES": "c1ccc(Cc2[nH]nc(-c3ccccn3)c2-c2ccnc3ccccc23)cc1", "target": "MAPK14", "observed": "enzyme activity", "action": "inhibitor", "technique": "ADP detection", "IC50 [µM]": 5.2}
